The results in this text go back to ChEMBL document CHEMBL3864175, “Sulfonamides as Selective NaV1.7 Inhibitors: Optimizing Potency and Pharmacokinetics to Enable in Vivo Target Engagement” (ACS Med Chem Lett, 2016).

Series [1] has as its system Mus musculus. Description: Toxicity in C57BL/6 mouse assessed as reduction in locomotor activity at 5 to 60 mg/kg, po measured after 4 hrs by open field movement assay. The series is classed as organism-based. The conditions noted are these: in vivo.
Series [2] deals with T1, Sodium channel protein type 9 subunit alpha (Homo sapiens, UniProt Q15858). Description: Inhibition of 20% inactivated human Nav1.7 expressed in HEK293 cells assessed as inhibition of peak inward current by whole cell patch clamp method. It counts as cell-based. An outline of the steps:
(§1)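 Electrophysiological block was measured with cells depolarized to a voltage that gave 20% channel inactivation, as opposed to a fully non-inactivated (closed) holding condition.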

Series [3] concerns the target T1, Sodium channel protein type 9 subunit alpha. Kind of series: Inhibition of human Nav1.7 expressed in HEK293 cells assessed as inhibition of sodium current at holding potential of -125 mV measured for 3 to 5 mins by whole cell voltage clamp method. It counts as cell-based.
A short description of series [4]: Oral bioavailability in dog at 1.7 mg/kg by LC-MS/MS analysis. The note with it: in vivo. It counts as ADME, organism-based, Canis lupus familiaris. An outline of the steps:
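Dogs given a 1.7 mg/kg oral dose as a solution in 30% HPBCD/70% water/KOH at pH = 10; plasma parameters derived from this oral dosing, with the iv dose at 0.5 mg/kg in the same vehicle.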

Series [5] is described as follows: Oral bioavailability in rat at 10 mg/kg by LC-MS/MS analysis. The series is classed as ADME, organism-based. The conditions noted are these: in vivo. Put shortly:
(§2)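 Rats dosed orally at 10 mg/kg as a solution in 30% HPBCD/70% water, brought to pH 10 with KOH.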

The nature of series [6]: Clearance in rat at 0.5 mg/kg, iv by LC-MS/MS analysis. The series is classed as ADME, organism-based. The conditions noted are these: in vivo. Put shortly: (§3)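 Male rats, n = 2 per group, dosed intravenously at 0.5 mg/kg as a solution in 100% DMSO. Unbound clearance is derived from total clearance.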
The nature of series [7]: Total plasma concentration in histamine induced C57BL/6 mouse model of scratching at 60 mg/kg, po pretreated for 120 mins followed by histamine-challenge measured after 30 mins. It counts as ADME, organism-based. An outline of the steps:
(§4)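 Male C57BL/6 mice dosed orally 120 min before intradermal histamine. Scratching bouts counted over 30 min and compared with vehicle by one-way ANOVA with Dunnett's test. Total and unbound plasma levels taken 30 min after histamine.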

A short description of series [8]: Total plasma concentration in histamine induced C57BL/6 mouse model of scratching at 5 mg/kg, po pretreated for 120 mins followed by histamine-challenge measured after 30 mins. It counts as ADME, organism-based. Put shortly: as §4
The nature of series [9]: Total plasma concentration in histamine induced C57BL/6 mouse model of scratching at 20 mg/kg, po pretreated for 120 mins followed by histamine-challenge measured after 30 mins. It counts as ADME, organism-based. An outline of the steps: as §4
In series [10] the target is Sodium channel protein type 9 subunit alpha (Mus musculus, UniProt Q62205). Description: Inhibition of 20% inactivated Nav1.7 in C57BL/6 mouse DRG neurons assessed as inhibition of sodium currents in presence of TTX by whole cell patch clamp assay. Put shortly: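 Electrophysiology of TTX-sensitive sodium channels recorded from the cell bodies of sensory neurons freshly dissociated from mouse dorsal root ganglia.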
Chain of Sodium channel protein type 9 subunit alpha (Mus musculus, UniProt Q62205) (Q62205 whole entry): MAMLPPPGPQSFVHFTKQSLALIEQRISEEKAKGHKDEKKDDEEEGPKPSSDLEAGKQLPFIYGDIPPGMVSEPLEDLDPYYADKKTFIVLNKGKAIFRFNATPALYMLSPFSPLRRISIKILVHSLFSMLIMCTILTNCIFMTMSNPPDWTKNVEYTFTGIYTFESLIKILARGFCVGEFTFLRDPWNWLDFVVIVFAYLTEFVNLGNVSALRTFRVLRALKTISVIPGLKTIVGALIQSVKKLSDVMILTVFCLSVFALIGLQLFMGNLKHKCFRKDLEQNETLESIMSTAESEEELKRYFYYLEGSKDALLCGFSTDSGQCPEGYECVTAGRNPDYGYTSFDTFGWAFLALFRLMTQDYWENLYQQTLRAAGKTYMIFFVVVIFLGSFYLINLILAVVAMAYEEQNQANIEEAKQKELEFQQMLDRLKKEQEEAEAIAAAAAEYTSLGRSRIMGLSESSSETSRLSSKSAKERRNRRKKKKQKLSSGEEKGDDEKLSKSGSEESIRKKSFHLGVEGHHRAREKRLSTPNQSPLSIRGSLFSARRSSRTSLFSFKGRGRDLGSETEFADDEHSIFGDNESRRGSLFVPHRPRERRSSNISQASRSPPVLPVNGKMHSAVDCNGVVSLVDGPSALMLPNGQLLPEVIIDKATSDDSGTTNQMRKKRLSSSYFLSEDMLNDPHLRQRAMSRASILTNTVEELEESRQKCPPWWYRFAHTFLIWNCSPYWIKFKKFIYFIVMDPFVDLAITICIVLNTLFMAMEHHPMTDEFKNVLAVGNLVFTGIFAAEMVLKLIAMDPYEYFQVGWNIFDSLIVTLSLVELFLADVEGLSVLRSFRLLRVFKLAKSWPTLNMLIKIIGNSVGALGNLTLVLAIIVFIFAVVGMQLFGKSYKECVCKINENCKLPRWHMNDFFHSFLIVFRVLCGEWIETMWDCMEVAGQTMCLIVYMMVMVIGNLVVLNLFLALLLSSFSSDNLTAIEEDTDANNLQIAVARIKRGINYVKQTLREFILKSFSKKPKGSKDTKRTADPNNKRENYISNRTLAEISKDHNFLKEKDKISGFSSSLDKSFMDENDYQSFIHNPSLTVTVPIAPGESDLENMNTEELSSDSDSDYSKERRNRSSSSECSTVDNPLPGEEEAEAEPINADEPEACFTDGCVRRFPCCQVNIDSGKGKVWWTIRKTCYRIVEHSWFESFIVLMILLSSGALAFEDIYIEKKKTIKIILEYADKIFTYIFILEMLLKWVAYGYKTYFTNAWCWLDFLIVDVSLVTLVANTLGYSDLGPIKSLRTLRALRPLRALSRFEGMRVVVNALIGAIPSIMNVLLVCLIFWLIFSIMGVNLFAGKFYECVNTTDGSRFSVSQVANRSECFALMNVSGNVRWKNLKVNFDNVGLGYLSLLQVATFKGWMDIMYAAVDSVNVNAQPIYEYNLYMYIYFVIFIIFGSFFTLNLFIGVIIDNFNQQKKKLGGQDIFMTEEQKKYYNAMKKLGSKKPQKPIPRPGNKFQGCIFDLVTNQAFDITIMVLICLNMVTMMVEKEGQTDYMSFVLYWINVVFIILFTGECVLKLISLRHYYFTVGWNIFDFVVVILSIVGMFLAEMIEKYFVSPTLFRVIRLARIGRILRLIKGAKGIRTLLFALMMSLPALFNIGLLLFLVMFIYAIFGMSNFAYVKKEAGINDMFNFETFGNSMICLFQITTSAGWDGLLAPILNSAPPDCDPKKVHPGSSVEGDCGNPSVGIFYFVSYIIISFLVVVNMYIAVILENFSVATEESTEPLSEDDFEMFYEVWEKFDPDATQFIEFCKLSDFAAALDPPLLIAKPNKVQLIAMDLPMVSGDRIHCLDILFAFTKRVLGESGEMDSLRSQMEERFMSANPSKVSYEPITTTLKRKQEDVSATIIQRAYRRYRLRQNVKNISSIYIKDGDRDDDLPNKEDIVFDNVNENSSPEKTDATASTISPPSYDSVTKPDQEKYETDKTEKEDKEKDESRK

A short description of series [11]: Volume of distribution at steady state in dog at 0.5 mg/kg, iv by LC-MS/MS analysis. The conditions noted are these: in vivo. The series is classed as ADME, organism-based, Canis lupus familiaris. An outline of the steps: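 Dogs dosed intravenously at 0.5 mg/kg in 30% HPBCD/70% water, brought to pH 10 with KOH.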
Series [12] in a line: Inhibition of 20% inactivated cynomolgus monkey Nav1.7 expressed in HEK293T cells assessed as inhibition of sodium current measured for 3 to 5 mins by whole cell voltage clamp method. The series is classed as cell-based. The note with it: Macaca fascicularis, HEK-293T. Put shortly: as §1
In series [13] the test system is Mus musculus. Description: Antipruritic activity in histamine-induced scratching C57BL/6 mouse model assessed as reduction in scratching bouts administered orally 120 mins prior to histamine challenge measured after 30 mins relative to vehicle-treated control. It counts as functional. An outline of the steps:
as §4

Series [14] in a line: Tmax in rat at 10 mg/kg, po by LC-MS/MS analysis. It counts as ADME, organism-based. The conditions noted are these: in vivo. An outline of the steps:
as §2

In series [15] the target is T1, Sodium channel protein type 9 subunit alpha. Kind of series: Inhibition of human Nav1.7 expressed in HEK293 cells assessed as inhibition of sodium current at holding potential of -60 mV measured for 3 to 5 mins by whole cell voltage clamp method. It counts as cell-based.
Series [16] in a line: Drug uptake in plasma of po dosed histamine induced C57BL/6 mouse model of scratching pretreated for 120 mins followed by histamine-challenge measured after 30 mins. It counts as ADME, organism-based. The note with it: in vivo, 0.5 h. An outline of the steps:
as §4

Series [17] can be described thus: Half life in rat at 0.5 mg/kg, iv by LC-MS/MS analysis. The series is classed as ADME, organism-based. The conditions noted are these: in vivo. Put shortly:
as §3

Series [18] in a line: Unbound plasma concentration in histamine induced C57BL/6 mouse model of scratching at 60 mg/kg, po pretreated for 120 mins followed by histamine-challenge measured after 30 mins. The conditions noted are these: in vivo, 0.5 h. It counts as ADME, organism-based. An outline of the steps: as §4

T1 sequence (Q15858 whole entry): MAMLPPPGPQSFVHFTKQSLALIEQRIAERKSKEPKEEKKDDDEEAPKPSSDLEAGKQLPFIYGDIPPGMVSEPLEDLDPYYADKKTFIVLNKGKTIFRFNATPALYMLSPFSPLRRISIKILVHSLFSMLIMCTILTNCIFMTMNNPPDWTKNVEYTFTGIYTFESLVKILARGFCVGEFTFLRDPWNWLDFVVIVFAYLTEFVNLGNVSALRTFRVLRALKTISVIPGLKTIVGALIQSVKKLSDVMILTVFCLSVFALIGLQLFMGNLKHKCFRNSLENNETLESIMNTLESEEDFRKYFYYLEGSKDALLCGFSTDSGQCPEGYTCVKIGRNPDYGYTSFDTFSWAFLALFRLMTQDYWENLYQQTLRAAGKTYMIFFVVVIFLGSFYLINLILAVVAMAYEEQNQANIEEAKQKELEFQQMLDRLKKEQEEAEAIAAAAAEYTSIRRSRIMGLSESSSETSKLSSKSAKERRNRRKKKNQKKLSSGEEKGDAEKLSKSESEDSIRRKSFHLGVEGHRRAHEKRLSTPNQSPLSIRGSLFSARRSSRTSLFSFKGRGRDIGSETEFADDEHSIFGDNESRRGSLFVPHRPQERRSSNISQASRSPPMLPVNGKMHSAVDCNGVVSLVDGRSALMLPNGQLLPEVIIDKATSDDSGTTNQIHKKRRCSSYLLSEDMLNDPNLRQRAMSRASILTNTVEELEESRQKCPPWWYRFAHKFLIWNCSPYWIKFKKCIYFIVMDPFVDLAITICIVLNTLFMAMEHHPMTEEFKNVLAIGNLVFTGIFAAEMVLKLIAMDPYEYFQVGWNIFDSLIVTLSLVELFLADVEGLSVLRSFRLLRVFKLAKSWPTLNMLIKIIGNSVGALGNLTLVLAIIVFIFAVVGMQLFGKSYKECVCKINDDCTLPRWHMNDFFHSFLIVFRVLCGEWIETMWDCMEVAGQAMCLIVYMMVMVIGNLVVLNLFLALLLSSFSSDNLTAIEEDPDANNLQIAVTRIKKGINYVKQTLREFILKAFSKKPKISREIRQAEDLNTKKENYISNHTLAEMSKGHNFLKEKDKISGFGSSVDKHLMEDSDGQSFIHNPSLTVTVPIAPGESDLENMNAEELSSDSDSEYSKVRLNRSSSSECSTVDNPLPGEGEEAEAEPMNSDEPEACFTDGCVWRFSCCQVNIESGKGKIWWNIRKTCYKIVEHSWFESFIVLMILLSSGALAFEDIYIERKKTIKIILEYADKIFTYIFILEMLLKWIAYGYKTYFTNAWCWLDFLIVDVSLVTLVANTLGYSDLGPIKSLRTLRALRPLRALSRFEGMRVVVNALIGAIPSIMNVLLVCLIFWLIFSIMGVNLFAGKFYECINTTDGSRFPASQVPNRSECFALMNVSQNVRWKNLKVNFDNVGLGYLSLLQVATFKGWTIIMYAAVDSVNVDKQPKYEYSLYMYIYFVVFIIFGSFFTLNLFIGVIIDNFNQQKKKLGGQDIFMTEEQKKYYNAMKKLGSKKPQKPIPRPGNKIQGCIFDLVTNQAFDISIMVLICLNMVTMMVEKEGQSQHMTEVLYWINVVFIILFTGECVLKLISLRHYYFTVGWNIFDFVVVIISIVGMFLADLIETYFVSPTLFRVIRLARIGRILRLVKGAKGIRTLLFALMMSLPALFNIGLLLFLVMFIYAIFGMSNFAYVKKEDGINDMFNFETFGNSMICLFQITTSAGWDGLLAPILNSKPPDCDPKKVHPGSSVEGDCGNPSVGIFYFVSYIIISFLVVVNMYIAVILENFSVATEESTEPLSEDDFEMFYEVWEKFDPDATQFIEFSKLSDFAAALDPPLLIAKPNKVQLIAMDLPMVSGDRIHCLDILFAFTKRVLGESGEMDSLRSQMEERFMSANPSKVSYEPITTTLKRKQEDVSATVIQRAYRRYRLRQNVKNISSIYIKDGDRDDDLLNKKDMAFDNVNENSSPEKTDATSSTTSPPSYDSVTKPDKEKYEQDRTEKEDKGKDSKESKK

Regarding `COc1cc(C(F)(F)F)ccc1-c1ncnc2cc(S(=O)(=O)Nc3nccs3)ccc12`, the Activity entry with Mus musculus [1] is “Non-Toxic”; in the series on Mus musculus [13], “Dose-dependent effect”. In addition, the IC50 in series [2] amounted to 140 nM; in [3], 160 nM; in series [10], 130 nM; in [12], 160 nM; in series [15], 9 nM. For the same molecule, the bioavailability in series [4] amounted to 53%; in [5], 100%. The same molecule gave a clearance in [6] of 9 mL/min/kg. The concentration at 0.5 h in series [7] came to 150 µM; in series [8], 3.1 µM; in series [9], 22 µM. The volume of distribution (Vd) in series [11] worked out at 0.31 L/kg. Also, in series [14], the time of peak concentration (Tmax) came to 1.7 h. In series [16], the Drug uptake entry is “Dose-dependent effect”. The half-life in series [17] is 1.9 h. For the same molecule, the “Cp(f)” value in series [18] is 5.1 µM.
